Screening data (PubChem)
HNF4A DNA FP = change in binding of human HNF4 alpha to DNA | P41235 | HNF4a-FITC DNA binding, fluorescence polarization, 1 h | activity change, % at 10 µM | 360,000 compounds, 0.3% hits; in the data active = activity change above about 30%, passing the limit was not always enough
CRFBP-R2 agonist = agonists of human CRF-binding protein/CRF-R2 receptor complex; HEK293 CRF-R2/CRF-BP, calcium dye fluorescence (FLIPR); percent of saturating CRF peptide response; activation, % at 13.2 µM; 350,000 compounds, 0.46% hits; AID 588473;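 active = activation of at least 50%, plus an integration ratio under a set limit after plate pattern correction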
CSN deneddyl inh = blocks human CSN-mediated cullin deneddylation. 360,000 compounds, 0.38% hits. Q92905. Purified CSN, SCF-Nedd8-OG deneddylation, fluorescence polarization. inhibition, % at 12.5 µM;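 active = pattern-corrected inhibition above about 35%, with an unprinted fluorescence ratio check between 0.5 and 1.5, limit read from the data, passing the limit was not always enough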
Target sequence (Q92905 whole entry, looked up, one chain of several): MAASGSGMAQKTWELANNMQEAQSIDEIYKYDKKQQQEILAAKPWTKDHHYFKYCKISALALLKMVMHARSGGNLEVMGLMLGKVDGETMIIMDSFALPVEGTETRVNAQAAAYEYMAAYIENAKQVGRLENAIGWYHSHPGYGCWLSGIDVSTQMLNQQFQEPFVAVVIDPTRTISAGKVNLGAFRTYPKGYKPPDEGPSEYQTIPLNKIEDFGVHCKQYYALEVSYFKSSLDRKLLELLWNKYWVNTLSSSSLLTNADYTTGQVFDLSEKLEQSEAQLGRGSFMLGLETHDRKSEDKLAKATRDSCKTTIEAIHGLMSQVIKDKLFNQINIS
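Assay system: HEK293T-derived human Csn5 enzyme; quantity: 0.24 nM enzyme; medium: Tris/NaCl/DTT buffer, pH 7.5; also added: substrate SCFSkp2-Nedd8OG, 10 nM; doses: 12.5 µM compound; schedule: 90 min reaction at room temperature; signal: FP; read-out: % inhibition of substrate cleavage by Csn5; benchmarks: substrate-only high control, full reaction low control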
CRFR2-BP antag = CRF-BP/CRF-R2 complex antagonism; HEK293 CRF-R2/CRF-BP, CRF-induced calcium fluorescence; inhibition, % at 11.8 µM; 350,000 compounds, 0.59% hits;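 active = inhibition of the ligand-induced calcium signal above about 50% at the single tested concentration, limit read from the data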
TPT1 inh = blocks Candida albicans tRNA 2'-phosphotransferase; recombinant caTPT1, FP RNA substrate dephosphorylation; inhibition, % at 5 µM; 300,000 compounds, 0.81% hits;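 active = inhibition above the mean of all tested compounds plus 3 SD, set per screening campaign, cut at about 24% in these data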
Rpn11 block = inhibitors of human proteasome Rpn11. O00487. human 26S proteasome, Ub4-pepOG fluorescence polarization; 20S core pre-blocked with epoxomicin. calls only at 20 µM. 360,000 compounds, 0.59% hits;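 active = inhibition at 20 µM, scaled to each plate's controls, above about 33%, limit read from the data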
Target sequence (O00487 whole entry, looked up): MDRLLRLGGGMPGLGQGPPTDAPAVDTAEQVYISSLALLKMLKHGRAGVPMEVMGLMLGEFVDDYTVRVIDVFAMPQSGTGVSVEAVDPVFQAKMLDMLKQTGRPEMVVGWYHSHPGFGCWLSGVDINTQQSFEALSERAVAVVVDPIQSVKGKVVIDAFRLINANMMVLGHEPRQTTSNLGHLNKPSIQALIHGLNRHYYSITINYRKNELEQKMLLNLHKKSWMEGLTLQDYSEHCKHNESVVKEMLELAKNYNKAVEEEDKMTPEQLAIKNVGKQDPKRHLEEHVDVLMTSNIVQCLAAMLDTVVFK
Each line names hits and unclear results; the compound was inactive in the other large screens; ! = a repeat was not active. Compounds with a hit are over-represented: about 2.3% of the library has one in this group of screens.

Cc1ccc(S(=O)(=O)N(CC(=O)NCc2ccco2)Cc2ccccc2F)cc1	CRFR2-BP antag 89 (no result: TPT1 inh)
COc1ccccc1NC(=O)CSc1nnc(CNC(=O)c2ccco2)o1	CRFR2-BP antag 66.1
CC1(Cc2ccc3c(c2)OCO3)NC(=O)NC1=O (stereo not given)	CRFR2-BP antag 56
COc1cc2c(cc1[N+](=O)[O-])-c1ccc([N+](=O)[O-])cc1C2	none (no result: CRFBP-R2 agonist, CRFR2-BP antag, TPT1 inh)
CCc1ccc2c(CN3CCC(C(=O)OC)CC3)cc(=O)oc2c1	HNF4A DNA FP 84
CCCN1C(=O)/C(=C2/C=Cc3ccccc3N2CC)SC1=S	none
O=C(Nc1cccc(S(=O)(=O)N2CCCC2)c1)c1ccccc1OC(F)F	none
O=C(NNS(=O)(=O)c1ccc(Br)cc1)c1sccc1-n1cccc1	none
CC(C)(C)c1nnc(NC(=O)C2CCN(C(=O)c3ccco3)CC2)s1	none
O=C(c1ccc(COc2ccccc2Cl)o1)N1CCN(Cc2ccc3c(c2)OCO3)CC1	CRFR2-BP antag 60!
Cc1nn(-c2ccc(F)cc2)c(Cl)c1/C=N/NC(=O)c1cccc(S(=O)(=O)N2CCCC2)c1	none
Cc1ccc(S(=O)(=O)C2(C(=O)N3CCCCCC3)CC2)cc1	none
Cc1cccc(N2CCN(C(=O)CCc3nc4ccccc4c(=O)[nH]3)CC2)c1C	CRFR2-BP antag 74 (no result: TPT1 inh)
CC(=NNC(=S)N1CCN(c2ccccn2)CC1)c1nccs1	none (no result: TPT1 inh)
COC(=O)c1sc(N2C(=O)C(O)=C(C(=O)c3ccc(C)o3)C2c2ccc([N+](=O)[O-])cc2)nc1C (stereo not given)	none
COc1ccc(Cc2c(O)nc(SCC(=O)NC34CC5CC(CC(C5)C3)C4)[nH]c2=O)cc1	none
CN(C)c1c([N+](=O)[O-])ncn1C	CRFR2-BP antag 53.7
Cc1cc(SCC(=O)Nc2cccc(S(N)(=O)=O)c2)c(C)cc1Br	CRFR2-BP antag 102.9
O=S(=O)(Nc1ccc2c(c1)CCC2)c1cccs1	CRFR2-BP antag 52
COC(=O)Cn1c2ccccc2c(=O)n1C(C)C	none (no result: CRFBP-R2 agonist, CRFR2-BP antag, TPT1 inh, Rpn11 block)
COc1cc(CNn2c(C)n[nH]c2=S)cc(Br)c1OCC(=O)NC(C)(C)C	none
Cc1nnc(SCC(=O)Nc2ncc(Cl)cc2Cl)n1Cc1ccccc1	none
COc1ccc(N(C(=O)c2ccncc2)S(=O)(=O)c2ccc(F)cc2)cc1	CSN deneddyl inh 85 (no result: CRFBP-R2 agonist, CRFR2-BP antag)
COc1ccccc1N1CCN(C(=O)c2ccc3c(c2)CCN3S(=O)(=O)c2ccccc2)CC1	none
c1ccc(CC2CCN(C3=Nc4cccc5cccc3c45)CC2)cc1	Rpn11 block active
Cc1sc2nc(-c3ccccn3)[nH]c(=O)c2c1-c1ccccc1	none
COc1cc(/C=N/NC(=O)c2nc(C)cc(C)n2)ccc1O	CRFBP-R2 agonist 164.9
CC1CCN(c2ccc3c(c2)S(=O)(=O)c2cccc(C(=O)O)c2C3=O)CC1	none (not shown: TPT1 inh, Rpn11 block)
CCCCn1c(N)c(N(CCC(C)C)C(=O)c2oc3ccc(OCC)cc3c2C)c(=O)[nH]c1=O	none
Cc1cc(SCC#N)nc2ccccc12	none
COc1ccc(NC(=O)NC2(C(=O)N3CCCC3)CCCCC2)cc1	none
O=C1c2ccccc2[C@@H]2CC(O)C(O)CCN12 (stereo not given in full)	none (no result: TPT1 inh)
O=P(c1ccccc1)(c1ccccc1)c1cc(S(=O)(=O)O)ccc1O	CRFBP-R2 agonist 115 (no result: TPT1 inh)
O=C(NCC1CCCO1)C1CCCN1C(=O)NC1CCCCC1 (stereo not given)	CRFR2-BP antag 53
Cc1onc(-c2ccccc2)c1C(=O)NNC(=S)NC(=O)c1ccc(Cl)cc1Cl	CRFBP-R2 agonist 217.4
CN(C)c1ccc(/C=C/C(=O)c2ccc3c(c2)OCO3)cc1	CRFBP-R2 agonist 135.4 (not shown: TPT1 inh, Rpn11 block)
CCOC(=O)c1c(NC(=O)C(=O)N/N=C/c2ccc(O)c(OC)c2)sc2c1CCCCC2	CRFR2-BP antag 54.7
CCc1ccc(OCCOCC(O)CNC(C)(C)C)cc1 (stereo not given)	CRFBP-R2 agonist 58
O=C(N/N=C\c1cccnc1)c1cc(-c2ccc(Cl)s2)[nH]n1	CSN deneddyl inh 39
COc1cccc(CNC(=O)CCSCc2ccccc2F)c1	none
COc1ccc(N(CC(=O)NN=C2CCCC2)S(=O)(=O)c2ccccc2)cc1Cl	CRFBP-R2 agonist 80
N#C/C(=N\Nc1ccccc1Cl)C(=O)c1ccccc1	CRFR2-BP antag 85.1
CC1CCc2nc3ccc(S(=O)(=O)N4CCC(C(=O)O)CC4)cc3c(C(=O)O)c2C1 (stereo not given)	none
CC(C)c1cc(NC(=O)c2ccccc2)cc(C(C)C)c1O	CRFR2-BP antag 82
O=C(NCc1ccc(F)cc1)c1cccc2c1C(=O)c1ccc(N3CCC(N4CCCCC4)CC3)cc1S2(=O)=O	CSN deneddyl inh 45 (not shown: TPT1 inh, Rpn11 block)
Cc1ncn(C23CC4CC(CC(C4)C2)C3)n1	CRFR2-BP antag 57.7
CSCCC1NC(=O)C(C(C)=Nc2ccccc2)=C1O (stereo not given)	none (no result: TPT1 inh)
O=C(O)C(Cc1ccc(O)cc1)N1C(=O)C2CCCCC2C1=O (stereo not given)	none
COc1ccc(-c2nc3cc(C)ccn3c2NCC2CCCO2)cc1OC (stereo not given)	none
COc1ccc(NC(=O)Nc2nnc(Cc3ccc(OC)c(OC)c3)s2)cc1	none
O=[N+]([O-])c1cccc(/C=N\N2CCN(Cc3ccccc3Cl)CC2)c1	HNF4A DNA FP 42
Cc1ccc(C(=O)Nc2ncc([N+](=O)[O-])s2)cc1	CRFBP-R2 agonist 58
COc1cc(OC)c(C2=NOC(C(=O)NCc3cccnc3)C2)cc1Cl (stereo not given)	none
CCC(C)NC(=O)Cn1cnc2sc(C)c(S(=O)(=O)N3CCCCC3)c2c1=O (stereo not given)	CRFR2-BP antag 62
C=CCn1c(SCC(=O)c2c(C)[nH]c3ccccc23)nnc1-c1ccncc1	CSN deneddyl inh 36
Cc1ccc(C)c(-n2nnnc2SCC(=O)c2ccc3c(c2)NC(=O)CO3)c1	none
COc1ccccc1N(CC(=O)NCCSc1ccccc1)S(C)(=O)=O	none
